Compound activity: PubChem, The Scripps Research Institute Molecular Screening Center
In the library only some 3% were active in any assay of this set; here they are far more common.
S1P3 agonist: agonists of human S1P3 receptor; S1P3 NFAT-BLA reporter cells, agonism, FRET ratio; relative to 1 µM S1P, basal subtracted; activation, % at 4.5 µM; 60,000 tested, 0.1% active;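 active = activation above the screen-wide mean plus 3 SD, cut at about 4.5% in these data, passing the limit was not always enough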
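Material: Human S1P3 NFAT-BLA reporter CHO cells | Incubation: Overnight plating, 4 h compound 37 °C, 2 h substrate RT | Signal: FRET β-lactamase substrate fluorescence, excitation 405 nm, 460/535 nm emission ratio, background-subtracted | Compound: 4.5 µM final, single dose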
HTR1A agonist: agonists of human 5-HT1a serotonin receptor | CHO 5-HT1a Ga15 NFAT-bla reporter, FRET ratio; 0% basal, 100% maximal reference agonist | activation, % at 10 µM | 65,000 tested, 0.56% active;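 active = activation above the screen-wide mean activation plus 3 SD, cut at about 19% in these data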;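 also: 0% = DMSO wells and 100% = 5-CT at EC100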
Target sequence (P08908 whole entry, looked up): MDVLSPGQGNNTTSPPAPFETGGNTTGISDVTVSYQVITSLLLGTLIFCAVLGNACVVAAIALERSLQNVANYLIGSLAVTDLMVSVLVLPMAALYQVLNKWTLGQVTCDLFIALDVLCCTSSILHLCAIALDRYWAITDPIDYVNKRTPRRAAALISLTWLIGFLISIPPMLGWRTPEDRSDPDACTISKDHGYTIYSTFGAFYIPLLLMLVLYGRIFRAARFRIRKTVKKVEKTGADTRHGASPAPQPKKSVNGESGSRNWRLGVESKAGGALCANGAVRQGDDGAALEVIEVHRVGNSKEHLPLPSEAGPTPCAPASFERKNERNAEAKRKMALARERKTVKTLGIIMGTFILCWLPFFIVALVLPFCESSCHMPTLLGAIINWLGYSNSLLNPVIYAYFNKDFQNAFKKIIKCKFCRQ
5HT1E antag: 5-HT1E (human) receptor antagonism; inhibition, % at 6 µM; P28566; CHO 5-HT1E Ga15 NFAT-bla reporter, FRET, antagonist; 65,000 tested, 0.99% active;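 active = inhibition above a set limit, the mean inhibition across every tested compound plus 3 SD, cut at about 29% in these data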;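 also: signal is the 460 over 535 nm emission ratio of beta-lactamase substrate; 0% = agonist plus DMSO wells and 100% = wells without agonist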
HTR1E agonist: 5-HT1E (human) receptor agonism | P28566 | CHO 5-HT1E Ga15 NFAT-bla reporter, FRET; 0% DMSO wells, 100% control agonist wells | activation, % at 6 µM | 65,000 tested, 0.69% active | AID 574;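 active = activation above a set limit, the screen-wide mean activation plus 3 SD, cut at about 8.5% in these data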;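 also: 100% = positive control agonist at 1 µM giving full maximal response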
S1P1 ag-PAM: S1P1 (human) agonism or agonism potentiation; P21453; S1P1 CRE-bla cells, forskolin, beta-lactamase FRET, potentiator mode; S1P1 agonist co-added at EC20, 2 nM; 100% = saturating reference agonist, 0% = basal; activation, % at 9.5 µM; 56,000 tested, 0.57% active;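 active = activation above a cutoff set at the mean activation of all tested compounds plus 3 SD, cut at about 54% in these data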;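 also: forskolin at 4 µM as EC80 and the EC20 agonist is SEW2871; 100% = SEW2871 at its EC100 plus forskolin at EC80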
5-HT1A blocker: blocks the human serotonin 5-HT1a receptor. inhibition, % at 10 µM. 62,000 tested, 0.68% active. CHO 5-HT1a Ga15 NFAT-bla reporter, antagonist mode. P08908;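 active = inhibition above the mean of all tested compounds plus 3 SD, cut at about 43% in these data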;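 also: receptor stimulated by 5-CT agonist at 100 nM near EC80; beta-lactamase reporter measured by ratiometric fluorescence of a cleavable substrate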
* marks the source's active call; other numbers are inactive results; / = no result shown.

SMILES	S1P3 agonist	HTR1A agonist	5HT1E antag	HTR1E agonist	S1P1 ag-PAM	5-HT1A blocker
Cc1cccc(-c2cc3nc4c(c(N5CCOCC5)n3n2)CCCC4)c1	-0.2	-3.1	39.6*	-0.1	-35.6	27.4
O=C(Nc1cccc(C(F)(F)F)c1)C1CCCN1S(=O)(=O)c1cccc2cccnc12 (configuration not stated)	-0.1	-1.8	5.5	-0.8	71.2*	-9.9
CCOC(=O)C(NC(=O)c1ccc(F)cc1)(Nc1nnc(C)s1)C(F)(F)F (configuration not stated)	-0.1	-2.1	1.1	-0.4	3.1	11.9
O=C(Cc1ccccc1)Nc1ccc(NC(=O)c2ccco2)nc1	-0.2	-4.5	13.0	-0.4	-12.3	1.1
CC(C)Oc1ccc(C2c3c(oc4ccccc4c3=O)C(=O)N2CCCN2CCOCC2)cc1 (configuration not stated)	-1.0	0.1	-0.2	0.2	-15.3	-1.4
CC(=O)N1C=CN(C(C)=O)C(c2cn(C)c3ccccc23)C1c1cn(C)c2ccccc12 (configuration not stated)	-1.8	-2.7	-5.7	-0.9	68.6*	28.6
COCCCNC(=O)c1c(N)n(/N=C/c2cccs2)c2nc3ccccc3nc12	3.0	86.5*	-31.2	26.1*	-122.8	/
N#Cc1sc2nc3c(c(-c4ccco4)c2c1N)CCCC3	-0.9	-2.4	30.7*	1.4	-71.3	-19.6
O=C(O)c1cccnc1SCC(=O)N1CCCCCC1	0.0	-2.1	3.9	-0.6	-18.1	-5.4
CCOC(=O)/C=C/S(=O)(=O)c1ccc(NC(C)=O)cc1	-2.0	-2.7	89.2*	-1.3	151.7*	98.4*
O=P(c1ccccc1)(c1ccccc1)C(c1ccco1)N1CCOCC1 (configuration not stated)	-0.1	-1.6	4.5	-0.3	-15.8	10.4
Cc1cc(C)nc(SC2=CS(=O)(=O)c3ccccc32)n1	-1.0	-0.4	27.6	1.0	43.0	27.8
CCCCN=c1sc(C(=O)OC)cc(=O)n1CCCC	/	0.5	0.2	-1.1	/	-11.5
COC(=O)CN(c1ccc(OC)cc1)S(=O)(=O)c1ccc(OC)c(OC)c1	2.2	19.5*	4.0	0.6	/	-0.3
C=CCNCc1cccn1-c1ccccc1	-0.4	-0.2	-9.9	0.6	-24.4	4.0
CCOC(=O)c1[nH]c(C)c(/C=N/O)c1C	-1.7	-3.0	8.3	9.8*	4.9	10.9
O=C(CN1CCN(Cc2ccccc2)CC1)c1ccc(Br)cc1	-0.9	22.4*	-3.6	1.7	-3.1	-1.8
OCC#CCSc1nnc(-c2ccncc2)o1	-1.5	-1.9	-3.0	0.8	-6.1	-1.0
